The text below walks through data of ChEMBL document CHEMBL1275516, “Macrolide antibiotic-mediated downregulation of MexAB-OprM efflux pump expression in Pseudomonas aeruginosa” (2008).

≈ marks a conversion by molar mass, not a printed value. A value given as a limit tells only on which side of the number the result lay.

What all share (format): functional
Test [1] deals with Pseudomonas aeruginosa. Kind of test: Antibacterial activity against Pseudomonas aeruginosa TNP030 by agar dilution method. The procedure, abridged:
(§1)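 Agar dilution on Mueller-Hinton agar with an inoculum of 150 CFU/5 μl per spot. Plates were run with or without 1.0 μg/ml azithromycin incorporated in the agar, and MIC was read for each strain.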
In general terms: In agar dilution, organisms are placed on agar that contains the substance at set levels.

The subject of test [2] is Pseudomonas aeruginosa. Kind of test: Antibacterial activity against MeXAB-OprM deficient Pseudomonas aeruginosa TNP077 by agar dilution method. In short, it runs like this: as §1
For test [3], the system named is Pseudomonas aeruginosa. Kind of test: Antibacterial activity against Pseudomonas aeruginosa PAO4290 selected after 1.0 ug/ml of azithromycin by agar dilution method. The procedure, abridged: as §1
Test [4] has as its system Pseudomonas aeruginosa. Kind of test: Antibacterial activity against MeXAB-OprM deficient Pseudomonas aeruginosa TNP077 selected after 1.0 ug/ml of azithromycin by agar dilution method. In short, it runs like this: as §1
Test [5] relates to Pseudomonas aeruginosa. Kind of test: Antibacterial activity against Pseudomonas aeruginosa TNP030 selected after 1.0 ug/ml of azithromycin by agar dilution method. In short, it runs like this:
as §1

Test [6] deals with Pseudomonas aeruginosa. Kind of test: Antibacterial activity against Pseudomonas aeruginosa PAO4290 by agar dilution method. The procedure, abridged:
as §1

Test [7] deals with Pseudomonas aeruginosa. Kind of test: Inhibition of MexAB-OprM efflux pump expression in Pseudomonas aeruginosa TNP090 mutant harboring las and rhl gene at 0.016 ug/ml by Cat-2,3-diO reporter gene assay relative to untreated control. Particulars: values are per cent of control. In short, it runs like this: (§2)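 Overnight TNP090 (mexB::xylE reporter) preculture diluted 10,000-fold into fresh medium with or without antibiotic, dosed as fractions of the TNP090 MIC. Shaken at 200 rpm, 37°C, for 9 h to A600 ~1.5 (early stationary phase). Extracts made by French press at 130 MPa, then centrifuged at 13,000 × g. Cat-2,3-diO activity expressed relative to drug-free culture.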
(In a reporter assay the amount or activity of a reporter protein is the signal.)

Test [8] concerns Pseudomonas aeruginosa. Kind of test: Inhibition of MexAB-OprM efflux pump expression in Pseudomonas aeruginosa TNP090 mutant harboring las and rhl gene at 0.06 ug/ml by Cat-2,3-diO reporter gene assay relative to untreated control. Conditions: values are per cent of control. The procedure, abridged: as §2
Test [9] deals with Pseudomonas aeruginosa. Kind of test: Inhibition of MexAB-OprM efflux pump expression in Pseudomonas aeruginosa TNP090 mutant harboring las and rhl gene at 0.03 ug/ml by Cat-2,3-diO reporter gene assay relative to untreated control. Particulars: values are per cent of control. The procedure, abridged:
as §2

Test [10] has as its system Pseudomonas aeruginosa. Kind of test: Inhibition of MexAB-OprM efflux pump expression in Pseudomonas aeruginosa TNP090 mutant harboring las and rhl gene at 0.125 ug/ml by Cat-2,3-diO reporter gene assay relative to untreated control. Particulars: values are per cent of control. In short, it runs like this: as §2
The test system of test [11] is Pseudomonas aeruginosa. Kind of test: Inhibition of MexAB-OprM efflux pump expression in Pseudomonas aeruginosa TNP090 mutant harboring las and rhl gene at 1 ug/ml after 7.5 hrs by Cat-2,3-diO reporter gene assay relative to untreated control. Particulars: TNP090, 7.5 h. The procedure, abridged:
(§3)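 Overnight TNP090 preculture diluted 100,000-fold (A600 3 × 10−5) in LB with or without 1 μg/ml azithromycin. Grown at 37°C with 200 rpm rotation and harvested at 5.5 h (AZM) or 4.5 h (drug-free), then at +2, +4 and +6 h. French-press extracts (130 MPa ×3), 13,000 × g supernatant assayed for Cat-2,3-diO. 1 unit = 1 nmol substrate/min/mg protein. Representative of repeated experiments.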

For test [12], the system named is Pseudomonas aeruginosa. Kind of test: Inhibition of MexAB-OprM efflux pump expression in Pseudomonas aeruginosa TNP090 mutant harboring las and rhl gene at 1 ug/ml after 11.5 hrs by Cat-2,3-diO reporter gene assay relative to untreated control. Particulars: TNP090, 11.5 h. The procedure, abridged:
as §3

The subject of test [13] is Pseudomonas aeruginosa. Kind of test: Inhibition of MexAB-OprM efflux pump expression in Pseudomonas aeruginosa TNP090 mutant harboring las and rhl gene at 1 ug/ml by Cat-2,3-diO reporter gene assay. The procedure, abridged:
as §3

Test [14] concerns Pseudomonas aeruginosa. Kind of test: Inhibition of MexAB-OprM efflux pump expression in Pseudomonas aeruginosa TNP090 mutant harboring las and rhl gene at 1 ug/ml after 9.5 hrs by Cat-2,3-diO reporter gene assay relative to untreated control. Conditions: TNP090, 9.5 h. The procedure, abridged:
as §3

For test [15], the system named is Pseudomonas aeruginosa. Kind of test: Inhibition of MexAB-OprM efflux pump expression in Pseudomonas aeruginosa TNP090 mutant harboring las and rhl gene at 1 ug/ml after 5.5 hrs by Cat-2,3-diO reporter gene assay relative to untreated control. Particulars: TNP090, 5.5 h. The procedure, abridged:
as §3

For test [16], the system named is Pseudomonas aeruginosa. Kind of test: Inhibition of MexAB-OprM efflux pump expression in las1 and rhl1 deficient Pseudomonas aeruginosa TNP093 at 1 ug/ml after 9 hrs by Cat-2,3-diO reporter gene assay. Conditions: TNP093, 9 h, values are per cent of control. The procedure, abridged:
(§4)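 Reporter strains lacking lasI, rhlI or both were diluted 10,000-fold from overnight culture into fresh medium with or without 1 μg/ml azithromycin. Cultures were shaken at 200 rpm, 37°C for 9 h (A600 ~1.5, early stationary phase). Cat-2,3-diO activity was assayed in cell extracts and […].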

For test [17], the system named is Pseudomonas aeruginosa. Kind of test: Inhibition of MexAB-OprM efflux pump expression in Pseudomonas aeruginosa TNP090 mutant harboring las and rhl gene at 0.25 ug/ml by Cat-2,3-diO reporter gene assay relative to untreated control. Conditions: values are per cent of control. In short, it runs like this:
as §2

In test [18] the test system is Pseudomonas aeruginosa. Kind of test: Inhibition of MexAB-OprM efflux pump expression in rhl1 deficient Pseudomonas aeruginosa TNP092 at 1 ug/ml after 9 hrs by Cat-2,3-diO reporter gene assay. Conditions: TNP092, 9 h, values are per cent of control. The procedure, abridged:
as §4

Test [19] relates to Pseudomonas aeruginosa. Kind of test: Inhibition of MexAB-OprM efflux pump expression in las1 deficient Pseudomonas aeruginosa TNP091 at 1 ug/ml after 9 hrs by Cat-2,3-diO reporter gene assay. Conditions: TNP091, 9 h, values are per cent of control. In short, it runs like this: as §4
The subject of test [20] is Pseudomonas aeruginosa. Kind of test: Antibacterial activity against Pseudomonas aeruginosa TNP090 harboring chromosomal mexB::xylE fusion construct by agar dilution method. In short, it runs like this:
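Agar dilution MIC on Mueller-Hinton agar; inoculum 5 × 10^3 cells per spot.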

Test [21] relates to Pseudomonas aeruginosa. Kind of test: Inhibition of MexAB-OprM efflux pump expression in Pseudomonas aeruginosa TNP090 mutant harboring las and rhl gene at 1 ug/ml by Cat-2,3-diO reporter gene assay relative to untreated control. Particulars: values are per cent of control. In short, it runs like this:
as §2

For test [22], the system named is Pseudomonas aeruginosa. Kind of test: Inhibition of MexAB-OprM efflux pump expression in Pseudomonas aeruginosa TNP090 mutant harboring las and rhl gene at 0.5 ug/ml by Cat-2,3-diO reporter gene assay relative to untreated control. Particulars: values are per cent of control. The procedure, abridged: as §2
Test [23] deals with Pseudomonas aeruginosa. Kind of test: Inhibition of MexAB-OprM efflux pump expression in Pseudomonas aeruginosa at 1.0 ug/ml. The procedure, abridged: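 TNP090 (las+ rhl+, mexB::xylE reporter) overnight culture was diluted 100,000-fold (A600 3 × 10−5) into LB with or without 1 μg/ml azithromycin and shaken at 200 rpm, 37°C. Cells were harvested at ~4.5 h (drug-free) or 5.5 h (drug), then at plus 2, 4 and 6 h. Cat-2,3-diO activity was measured in French-press extracts (1 unit = 1 nmol substrate/min/mg protein). Results are representative of repeated experiments.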

A word on the MIC: it is the smallest concentration in the dilution series that meets the test's criterion for growth inhibition. Regarding `CC(C)(O/N=C(\C(=O)N[C@@H]1C(=O)N2C(C(=O)[O-])=C(C[n+]3ccccc3)CS[C@H]12)c1csc(N)n1)C(=O)O` [CEFTAZIDIME], the MIC in test [1] was 3.13 µg/mL (≈ 5.73 µM); in test [2], 0.39 µg/mL (≈ 0.714 µM); in test [3] it was 1.56 µg/mL; in test [4] it was 0.39 µg/mL; in test [5] it was 3.13 µg/mL; in test [6], 1.56 µg/mL (≈ 2.85 µM).
Consider `CN(C)[C@@H]1C(O)=C(C(N)=O)C(=O)[C@@]2(O)C(O)=C3C(=O)c4c(O)cccc4[C@@](C)(O)[C@H]3C[C@@H]12` [TETRACYCLINE], for which the response, % of control at 0.016 µg/mL in test [7] is 103%. Further, the MIC came out at 50 µg/mL (≈ 113 µM) in test [1]; 0.39 µg/mL (≈ 0.878 µM) in test [2]; 3.13 µg/mL in [3]; 0.39 µg/mL in test [4]; 50 µg/mL in test [5]; 12.5 µg/mL (≈ 28.1 µM) in test [6]. The molecule also came in with a response, % of control at 0.06 µg/mL in test [8] of 69%. Further, in [9], the response, % of control at 0.03 µg/mL is 94%. Further, the response, % of control at 0.125 µg/mL in test [10] was found to be 51%.
Regarding `C[C@@H](O)[C@H]1C(=O)N2C(C(=O)O)=C(SCCNC=N)C[C@H]12` [IMIPENEM ANHYDROUS], the minimal inhibitory concentration (MIC) in test [1] turned out to be 0.78 µg/mL (≈ 2.61 µM); in [2] it was 0.78 µg/mL (≈ 2.61 µM); in test [3], 0.78 µg/mL; in test [4] it was 0.78 µg/mL; in [5] it was 0.78 µg/mL; in test [6], 0.78 µg/mL (≈ 2.61 µM).
In the case of `O=C(N[C@H](CO)[C@H](O)c1ccc([N+](=O)[O-])cc1)C(Cl)Cl` [CHLORAMPHENICOL], the MIC worked out at 200 µg/mL (≈ 619 µM) in test [1]; 0.39 µg/mL (≈ 1.21 µM) in test [2]; 6.25 µg/mL in [3]; 0.39 µg/mL in [4]; 200 µg/mL in test [5]; 25 µg/mL (≈ 77.4 µM) in test [6].
Regarding `CC1(C)S[C@@H]2[C@H](NC(=O)C(C(=O)O)c3ccccc3)C(=O)N2[C@H]1C(=O)O` (stereo partly specified) [CARBENICILLIN], the MIC stood at 200 µg/mL (≈ 529 µM) in test [1]; 0.78 µg/mL (≈ 2.06 µM) in [2]; 12.5 µg/mL in test [3]; 1.56 µg/mL in [4]; 200 µg/mL in test [5]; 50 µg/mL (≈ 132 µM) in test [6].
In the case of `CO[C@@H]1[C@@H](OC(N)=O)[C@@H](O)[C@H](Oc2ccc3c(O)c(NC(=O)c4ccc(O)c(CC=C(C)C)c4)c(=O)oc3c2C)OC1(C)C` [NOVOBIOCIN], the MIC in test [1] was over 1200 µg/mL; in test [2] it was 12.5 µg/mL (≈ 20.4 µM); in test [3], 200 µg/mL; in test [4], 12.5 µg/mL; in test [5] it was over 1200 µg/mL; in test [6], 800 µg/mL (≈ 1310 µM).
One may read the inhibition as the relative decrease from the control value, in per cent. `CC[C@H]1OC(=O)[C@H](C)[C@@H](O[C@H]2C[C@@](C)(OC)[C@@H](O)[C@H](C)O2)[C@H](C)[C@@H](O[C@@H]2O[C@H](C)C[C@H](N(C)C)[C@H]2O)[C@](C)(O)C[C@@H](C)CN(C)[C@H](C)[C@@H](O)[C@]1(C)O` [AZITHROMYCIN]: the inhibition at 1 µg/mL in test [11] is -73%; in test [12], -63%; in [14], -70.2%; in test [15] it was -30.9%; in [23] it was 70%. Besides, in test [13], the Activity is given as 44.3. For the same molecule, the response, % of control at 1 µg/mL in [16] amounted to 100%; in [18], 90%; in test [19] it was 99%; in test [21], 37%. Also, the response, % of control at 0.25 µg/mL in test [17] stood at 78%. In test [20], this molecule gave an MIC of 6.25 µg/mL (≈ 8.34 µM). In [22], this molecule showed a response, % of control at 0.5 µg/mL of 65%. The molecule further had a response, % of control at 0.125 µg/mL in test [10] of 85%.
As for `CC1COc2c(N3CCN(C)CC3)c(F)cc3c(=O)c(C(=O)O)cn1c23` (stereo unspecified) [OFLOXACIN], the MIC in [1] was over 1.56 µg/mL; in test [2], 0.05 µg/mL (≈ 0.138 µM); in test [3] it was 0.78 µg/mL; in test [4], 0.05 µg/mL; in test [5], over 1.56 µg/mL; in test [6], 0.78 µg/mL (≈ 2.16 µM).
`C[C@H]1[C@H](NC(=O)/C(=N\OC(C)(C)C(=O)O)c2csc(N)n2)C(=O)N1S(=O)(=O)O` [AZTREONAM]: the MIC in test [1] is 12.5 µg/mL (≈ 28.7 µM); in test [2] it was 0.1 µg/mL (≈ 0.23 µM); in test [3], 1.56 µg/mL; in [4], 0.1 µg/mL; in test [5] it was 12.5 µg/mL; in [6] it was 3.12 µg/mL (≈ 7.17 µM).
